Calls of active or inactive are those of the source. The calls are words filed in the database; no cut-off is given here.
Experiments:
[1] = system: Hepatocyte growth factor receptor (Homo sapiens), P08581 [Y1230C]; experiment: Inhibition of recombinant human MET A1209G/V1290L/Y1248C mutant (974 to end residues) at 10 uM using KKKGQEEEYVFIE as substrate measured after 40 mins in presence of [gamma33P]ATP by scintillation counting method
[2] = AUC (0 to t) in Sprague-Dawley rat at 10 mg/kg, po administered via gavage by LC-MS/MS analysis; type: ADME, organism-based; conditions: in vivo
In short: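 Serial jugular blood samples taken at designated times and spun to plasma at 4 ℃. Plasma mixed with acetonitrile holding internal standard, then LC-MS/MS. Parameters from noncompartmental fitting.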

[3] = biological target: Testis-specific serine/threonine-protein kinase 4 (Homo sapiens) (UniProt Q6SA08); experiment: Inhibition of recombinant full-length human TSSK4 at 10 uM using KKLNRTLSFAEPG as substrate measured after 40 mins in presence of [gamma33P]ATP by scintillation counting method
[4] = biological target: Serine/threonine-protein kinase WNK2 (Homo sapiens) (UniProt Q9Y3S1); experiment: Inhibition of human WNK2 (166 to 489 residues) using myelin basic protein as substrate measured after 40 mins in presence of [gamma33P]ATP by scintillation counting method
[5] = system: Serine/threonine-protein kinase N1 (Homo sapiens), Q16512 [V901I]; experiment: Inhibition of human PRK1 V901I mutant (498 to end residues) using KKLNRTLSFAEPG as substrate measured after 40 mins in presence of [gamma33P]ATP by scintillation counting method
In short: (§1)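 Kinase panel of 422 kinases screened by Eurofins KinaseProfiler at a single test-compound concentration of 10 µM.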

[6] = biological target: CDK7/Cyclin H/MNAT1 (Homo sapiens) (UniProt P51946+P50613+P51948); experiment: Inhibition of recombinant full length human CDK7/cyclin H/MAT1 at 10 uM using peptide substrate measured after 40 mins in presence of [gamma33P]ATP by scintillation counting method; type: protein-complex assay
[7] = biological target: Serine/threonine-protein kinase ULK1 (Homo sapiens) (UniProt O75385); experiment: Inhibition of human ULK1 (1 to 314 residues) using casein as substrate measured after 40 mins in presence of [gamma33P]ATP by scintillation counting method
[8] = biological target: Serine/threonine-protein kinase MRCK gamma (Homo sapiens) (UniProt Q6DT37); experiment: Inhibition of recombinant human MRCKgamma at 10 uM using KKRNRTLTV as substrate measured after 40 mins in presence of [gamma33P]ATP by scintillation counting method
[9] = system: Serine/threonine-protein kinase TAO3 (Homo sapiens), Q9H2K8 [UNDEFINED MUTATION]; experiment: Inhibition of human TAO3 (1 to 411 residues) using myelin basic protein as substrate measured after 40 mins in presence of [gamma33P]ATP by scintillation counting method
[10] = biological target: NT-3 growth factor receptor (Homo sapiens) (UniProt Q16288); experiment: Inhibition of human TrkC (510 to end residues) using GEEPLYWSFPAKKK as substrate measured after 40 mins in presence of [gamma33P]ATP by scintillation counting method
[11] = biological target: Cyclin-dependent kinase-like 1 (Homo sapiens) (UniProt Q00532); experiment: Inhibition of recombinant human CDKL1 (1 to 303 residues) at 10 uM using RRRFRPASPLRGP as substrate measured after 120 mins in presence of [gamma33P]ATP by scintillation counting method
[12] = biological target: cGMP-dependent protein kinase 2 (Homo sapiens) (UniProt Q13237); experiment: Inhibition of recombinant full-length human PRKG2 at 10 uM using KKLRRTLSFAEPG as substrate measured after 40 mins in presence of [gamma33P]ATP by scintillation counting method
[13] = biological target: Serine/threonine-protein kinase WNK3 (Homo sapiens) (UniProt Q9BYP7); experiment: Inhibition of human WNK3 (1 to 434 residues) using myelin basic protein as substrate measured after 40 mins in presence of [gamma33P]ATP by scintillation counting method
[14] = biological target: Transient receptor potential cation channel subfamily M member 7 (Homo sapiens) (UniProt Q96QT4); experiment: Inhibition of recombinant human CHAK1 (1180 to end residues) at 10 uM using myelin basic protein as substrate measured after 40 mins in presence of [gamma33P]ATP by scintillation counting method
[15] = biological target: Maternal embryonic leucine zipper kinase (Homo sapiens) (UniProt Q14680); experiment: Inhibition of recombinant human MELK (1 to 340 residues) at 10 uM using KKLNRTLSFAEPG as substrate measured after 40 mins in presence of [gamma33P]ATP by scintillation counting method
[16] = biological target: Mitogen-activated protein kinase kinase kinase 11 (Homo sapiens) (UniProt Q16584); experiment: Inhibition of human MLK3 at 10 uM by radiometric method; in short: as §1
[17] = species on record: Mus musculus; experiment: Inhibition of recombinant full-length mouse PI3K p110beta/p85beta R123L mutant at 10 uM using phosphatidylinositol-4, 5-bisphosphate as substrate measured after 40 mins by HTRF assay
[18] = biological target: Phosphatidylinositol 4-phosphate 5-kinase type-1 gamma (Homo sapiens) (UniProt O60331); experiment: Inhibition of recombinant full-length human PIP5K1gamma at 10 uM using phosphatidylinositol 4-phosphate as substrate measured after 40 mins by HTRF assay
[19] = system: Fibroblast growth factor receptor 1 (Homo sapiens), P11362 [V561M]; experiment: Inhibition of recombinant human FGFR1 V561M mutant (456 to 765 residues) at 10 uM using GGEEEEYFELVKKKK as substrate measured after 40 mins in presence of [gamma33P]ATP by scintillation counting method
[20] = biological target: Insulin-like growth factor 1 receptor (Homo sapiens) (UniProt P08069); experiment: Inhibition of recombinant human activated IGF1R (959 to end residues) at 10 uM using KKKSPGEYVNIEFG as substrate measured after 40 mins in presence of [gamma33P]ATP by scintillation counting method
[21] = biological target: Hepatocyte growth factor receptor (Homo sapiens) (UniProt P08581); experiment: Inhibition of recombinant human MET A1209G/V1290L mutant (974 to end residues) at 10 uM using KKKGQEEEYVFIE as substrate measured after 40 mins in presence of [gamma33P]ATP by scintillation counting method
[22] = biological target: CREB-binding protein (Homo sapiens) (UniProt Q92793); experiment: Binding affinity to human partial length CREBBP (R1081 to G1197 residues) expressed in bacterial expression system at 1 uM by BROMOscan assay
In short: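 BROMOscan bromodomain cross-screen run by an outside service, compound at 1 µM against 32 recombinant bromodomains. Binding given as percent of control.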

[23] = species on record: Mus musculus; experiment: Inhibition of recombinant full-length mouse PI3K p110alpha/p85alpha E545K mutant at 10 uM using phosphatidylinositol-4, 5-bisphosphate as substrate measured after 40 mins by HTRF assay
[24] = biological target: PI3K p110 delta/p85 alpha (Mus musculus) (UniProt P26450+O35904); experiment: Inhibition of recombinant full-length mouse PI3K p110delta/p85alpha at 10 uM using phosphatidylinositol-4, 5-bisphosphate as substrate measured after 40 mins by HTRF assay; type: protein-complex assay

Sequence of Cyclin-dependent kinase-like 1 (Homo sapiens) (Q00532 whole entry, the tested form may be a part): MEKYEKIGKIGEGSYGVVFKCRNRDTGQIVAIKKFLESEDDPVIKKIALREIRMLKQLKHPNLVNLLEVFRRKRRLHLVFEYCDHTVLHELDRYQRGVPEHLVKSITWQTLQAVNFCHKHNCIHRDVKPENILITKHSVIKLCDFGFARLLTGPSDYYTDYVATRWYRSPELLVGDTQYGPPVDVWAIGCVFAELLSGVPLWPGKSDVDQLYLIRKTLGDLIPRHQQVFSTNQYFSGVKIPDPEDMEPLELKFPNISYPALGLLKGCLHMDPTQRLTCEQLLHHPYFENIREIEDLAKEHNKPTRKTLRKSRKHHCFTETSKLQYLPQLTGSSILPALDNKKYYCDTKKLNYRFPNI
Sequence of CREB-binding protein (Homo sapiens) (Q92793 2-2442 limits assumed): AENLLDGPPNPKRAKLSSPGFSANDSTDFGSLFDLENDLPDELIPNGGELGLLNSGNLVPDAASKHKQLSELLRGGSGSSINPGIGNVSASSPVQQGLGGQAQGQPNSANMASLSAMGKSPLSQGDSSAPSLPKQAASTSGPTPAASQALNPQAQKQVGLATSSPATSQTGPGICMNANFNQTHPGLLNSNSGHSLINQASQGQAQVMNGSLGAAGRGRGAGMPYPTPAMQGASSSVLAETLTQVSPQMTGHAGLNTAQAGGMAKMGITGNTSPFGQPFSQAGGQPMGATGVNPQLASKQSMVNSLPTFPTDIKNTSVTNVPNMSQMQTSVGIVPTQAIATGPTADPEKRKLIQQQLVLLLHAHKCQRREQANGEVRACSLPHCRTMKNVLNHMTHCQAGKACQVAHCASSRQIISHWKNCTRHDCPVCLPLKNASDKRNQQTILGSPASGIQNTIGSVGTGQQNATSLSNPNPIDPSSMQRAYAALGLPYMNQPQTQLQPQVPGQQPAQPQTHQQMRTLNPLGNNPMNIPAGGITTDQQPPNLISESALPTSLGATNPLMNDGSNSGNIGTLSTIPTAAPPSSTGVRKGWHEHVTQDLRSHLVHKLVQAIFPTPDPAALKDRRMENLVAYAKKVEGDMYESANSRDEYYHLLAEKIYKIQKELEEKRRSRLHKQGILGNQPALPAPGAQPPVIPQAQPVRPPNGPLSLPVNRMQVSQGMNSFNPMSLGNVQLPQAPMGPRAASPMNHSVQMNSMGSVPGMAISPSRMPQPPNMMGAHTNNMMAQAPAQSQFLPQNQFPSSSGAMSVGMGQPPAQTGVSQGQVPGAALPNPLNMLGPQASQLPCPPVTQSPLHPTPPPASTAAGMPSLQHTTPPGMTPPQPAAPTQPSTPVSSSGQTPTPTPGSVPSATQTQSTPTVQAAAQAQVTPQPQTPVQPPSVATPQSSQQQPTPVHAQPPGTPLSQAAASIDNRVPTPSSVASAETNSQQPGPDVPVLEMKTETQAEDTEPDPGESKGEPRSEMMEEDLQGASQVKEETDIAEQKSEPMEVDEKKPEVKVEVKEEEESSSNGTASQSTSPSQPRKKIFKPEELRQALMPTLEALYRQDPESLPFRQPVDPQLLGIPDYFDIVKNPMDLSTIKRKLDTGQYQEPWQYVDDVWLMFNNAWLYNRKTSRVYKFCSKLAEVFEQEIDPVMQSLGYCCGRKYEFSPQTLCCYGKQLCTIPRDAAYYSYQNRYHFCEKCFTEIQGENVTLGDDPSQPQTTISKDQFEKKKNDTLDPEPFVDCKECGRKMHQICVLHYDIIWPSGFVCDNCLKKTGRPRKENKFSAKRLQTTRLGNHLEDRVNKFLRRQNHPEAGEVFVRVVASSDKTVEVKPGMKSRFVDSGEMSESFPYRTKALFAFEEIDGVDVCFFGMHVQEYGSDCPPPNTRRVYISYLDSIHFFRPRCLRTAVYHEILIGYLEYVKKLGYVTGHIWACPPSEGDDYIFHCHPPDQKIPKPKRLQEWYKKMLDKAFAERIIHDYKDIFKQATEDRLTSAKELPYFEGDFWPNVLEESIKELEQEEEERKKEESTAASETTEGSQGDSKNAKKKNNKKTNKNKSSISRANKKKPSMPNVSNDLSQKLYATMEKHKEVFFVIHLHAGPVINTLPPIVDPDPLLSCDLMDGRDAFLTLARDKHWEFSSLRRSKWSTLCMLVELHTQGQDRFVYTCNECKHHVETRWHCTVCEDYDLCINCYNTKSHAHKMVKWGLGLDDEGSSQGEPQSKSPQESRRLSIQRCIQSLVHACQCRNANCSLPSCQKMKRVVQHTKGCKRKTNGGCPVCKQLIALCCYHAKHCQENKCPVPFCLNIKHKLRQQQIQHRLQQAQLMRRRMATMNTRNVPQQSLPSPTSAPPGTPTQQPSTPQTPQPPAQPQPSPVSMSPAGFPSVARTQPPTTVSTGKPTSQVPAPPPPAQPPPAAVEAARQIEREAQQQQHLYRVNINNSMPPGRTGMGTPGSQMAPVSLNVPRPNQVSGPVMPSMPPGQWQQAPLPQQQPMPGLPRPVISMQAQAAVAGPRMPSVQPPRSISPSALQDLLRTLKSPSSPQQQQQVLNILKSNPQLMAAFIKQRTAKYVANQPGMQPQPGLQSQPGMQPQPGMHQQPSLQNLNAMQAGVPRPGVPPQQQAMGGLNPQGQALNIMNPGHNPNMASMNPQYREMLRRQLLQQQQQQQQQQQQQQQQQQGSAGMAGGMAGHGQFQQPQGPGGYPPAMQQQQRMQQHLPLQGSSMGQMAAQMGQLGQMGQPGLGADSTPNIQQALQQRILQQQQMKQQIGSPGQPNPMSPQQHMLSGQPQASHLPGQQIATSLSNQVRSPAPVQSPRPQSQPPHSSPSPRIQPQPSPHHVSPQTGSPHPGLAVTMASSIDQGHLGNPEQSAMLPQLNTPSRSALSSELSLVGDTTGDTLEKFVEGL
Sequence of Hepatocyte growth factor receptor (Homo sapiens), P08581 [Y1230C] (P08581 whole entry Y1230C): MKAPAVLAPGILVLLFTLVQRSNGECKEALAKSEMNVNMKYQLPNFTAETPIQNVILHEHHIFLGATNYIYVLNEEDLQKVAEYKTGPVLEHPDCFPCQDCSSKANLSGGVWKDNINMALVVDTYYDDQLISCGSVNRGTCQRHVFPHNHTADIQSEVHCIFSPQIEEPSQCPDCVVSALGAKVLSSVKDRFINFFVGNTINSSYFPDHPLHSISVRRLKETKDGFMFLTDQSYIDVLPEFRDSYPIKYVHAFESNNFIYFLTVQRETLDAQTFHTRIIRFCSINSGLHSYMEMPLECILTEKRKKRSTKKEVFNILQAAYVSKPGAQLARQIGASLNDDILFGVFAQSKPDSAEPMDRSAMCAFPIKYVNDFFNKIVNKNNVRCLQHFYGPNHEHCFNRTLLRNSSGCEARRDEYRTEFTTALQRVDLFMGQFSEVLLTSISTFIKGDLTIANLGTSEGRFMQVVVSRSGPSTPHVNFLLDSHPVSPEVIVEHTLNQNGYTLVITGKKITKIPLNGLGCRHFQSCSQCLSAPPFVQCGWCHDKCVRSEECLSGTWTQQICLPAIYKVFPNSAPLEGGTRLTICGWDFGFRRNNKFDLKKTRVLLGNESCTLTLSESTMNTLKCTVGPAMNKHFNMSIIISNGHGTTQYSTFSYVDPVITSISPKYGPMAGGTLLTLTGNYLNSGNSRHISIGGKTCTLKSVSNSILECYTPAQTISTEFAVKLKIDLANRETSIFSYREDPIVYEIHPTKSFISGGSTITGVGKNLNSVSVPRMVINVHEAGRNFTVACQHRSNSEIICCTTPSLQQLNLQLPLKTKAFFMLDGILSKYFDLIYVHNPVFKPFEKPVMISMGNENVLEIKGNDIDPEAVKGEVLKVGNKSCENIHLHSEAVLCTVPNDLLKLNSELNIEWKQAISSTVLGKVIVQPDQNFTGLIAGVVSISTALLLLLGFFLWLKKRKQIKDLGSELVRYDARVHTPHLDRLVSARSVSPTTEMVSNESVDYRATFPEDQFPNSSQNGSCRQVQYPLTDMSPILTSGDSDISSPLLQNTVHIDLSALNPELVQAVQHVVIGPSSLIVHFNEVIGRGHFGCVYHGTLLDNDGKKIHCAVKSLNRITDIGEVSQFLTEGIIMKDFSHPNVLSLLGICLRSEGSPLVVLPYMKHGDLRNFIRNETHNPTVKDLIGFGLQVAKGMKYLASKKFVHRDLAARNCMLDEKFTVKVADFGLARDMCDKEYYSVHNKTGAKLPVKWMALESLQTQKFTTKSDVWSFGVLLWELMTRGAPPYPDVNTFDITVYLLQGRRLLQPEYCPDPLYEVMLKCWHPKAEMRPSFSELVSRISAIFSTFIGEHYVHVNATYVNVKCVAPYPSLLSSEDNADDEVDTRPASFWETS
Sequence of cGMP-dependent protein kinase 2 (Homo sapiens) (Q13237 whole entry, the tested form may be a part): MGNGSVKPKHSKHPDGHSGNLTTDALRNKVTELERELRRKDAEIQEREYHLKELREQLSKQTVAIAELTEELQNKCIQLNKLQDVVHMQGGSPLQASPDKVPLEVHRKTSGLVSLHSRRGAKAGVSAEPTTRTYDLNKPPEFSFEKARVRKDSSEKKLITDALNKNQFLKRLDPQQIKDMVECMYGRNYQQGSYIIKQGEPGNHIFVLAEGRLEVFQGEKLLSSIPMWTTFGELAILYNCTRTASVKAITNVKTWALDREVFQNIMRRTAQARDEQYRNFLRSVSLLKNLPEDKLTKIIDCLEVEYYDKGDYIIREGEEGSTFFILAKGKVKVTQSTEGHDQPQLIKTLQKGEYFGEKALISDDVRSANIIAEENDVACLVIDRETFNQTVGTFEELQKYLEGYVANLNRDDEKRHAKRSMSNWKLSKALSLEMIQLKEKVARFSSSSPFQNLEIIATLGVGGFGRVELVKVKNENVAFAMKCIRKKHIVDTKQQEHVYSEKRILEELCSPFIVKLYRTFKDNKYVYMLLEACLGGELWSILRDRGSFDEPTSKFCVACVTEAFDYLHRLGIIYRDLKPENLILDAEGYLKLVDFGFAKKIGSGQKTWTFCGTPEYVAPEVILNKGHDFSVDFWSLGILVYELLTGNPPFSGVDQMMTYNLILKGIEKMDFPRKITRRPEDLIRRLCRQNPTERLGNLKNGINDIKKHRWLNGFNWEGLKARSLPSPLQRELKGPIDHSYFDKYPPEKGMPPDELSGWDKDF

Structure (SMILES): CN1C[C@H](Nc2nc3cc[nH]c3c(=O)n2C)C[C@H](c2ccc3c(c2)OCCO3)C1
- inhibition [1]: inactive
- AUC(0-t) [2]: 2480 ng·h/mL
- inhibition [3]: inactive
- inhibition [4]: inactive
- inhibition [5]: inactive
- inhibition [6]: inactive
- inhibition [7]: inactive
- inhibition [8]: inactive
- inhibition [9]: inactive
- inhibition [10]: inactive
- inhibition [11]: inactive
- inhibition [12]: inactive
- inhibition [13]: inactive
- inhibition [14]: inactive
- inhibition [15]: inactive
- inhibition [16]: inactive
- inhibition [17]: inactive
- inhibition [18]: inactive
- inhibition [19]: inactive
- inhibition [20]: inactive
- inhibition [21]: inactive
- Activity [22]: inactive
- inhibition [23]: inactive
- inhibition [24]: inactive

Reference: ChEMBL document CHEMBL4350961, “Discovery of Pyrrolo[3,2- d]pyrimidin-4-one Derivatives as a New Class of Potent and Cell-Active Inhibitors of P300/CBP-Associated Factor Bromodomain” (J Med Chem, 2019)
